We go through 17 compounds from ChEMBL document CHEMBL4118273, “Design, Synthesis, and Biological Evaluation of Pyrimido[4,5- d]pyrimidine-2,4(1 H,3 H)-diones as Potent and Selective Epidermal Growth Factor Receptor (EGFR) Inhibitors against L858R/T790M Resistance Mutation” (J Med Chem, 2018).

≈ marks a conversion by molar mass, not a printed value. Bounds are passed on as bounds.

Data set [1] concerns the target Epidermal growth factor receptor (Homo sapiens, UniProt P00533). Briefly: Inhibition of recombinant human GST-tagged EGFR (668 to 1210 residues) expressed in baculovirus expression system using Poly(Glu,Tyr)4:1 as substrate after 1 hr by ELISA.
The target in data set [2] is Epidermal growth factor receptor (Homo sapiens, UniProt P00533, L858R/T790M). Nature of the data set: Inhibition of recombinant human GST-tagged EGFR L858R/T790M double mutant expressed in baculovirus expression system using Poly(Glu,Tyr)4:1 as substrate after 1 hr by ELISA. (An ELISA detects its analyte on a solid surface through an enzyme-linked reagent.)
Chain of Epidermal growth factor receptor (Homo sapiens, UniProt P00533, L858R/T790M) (P00533 25-1210 T790M/L858R limits assumed): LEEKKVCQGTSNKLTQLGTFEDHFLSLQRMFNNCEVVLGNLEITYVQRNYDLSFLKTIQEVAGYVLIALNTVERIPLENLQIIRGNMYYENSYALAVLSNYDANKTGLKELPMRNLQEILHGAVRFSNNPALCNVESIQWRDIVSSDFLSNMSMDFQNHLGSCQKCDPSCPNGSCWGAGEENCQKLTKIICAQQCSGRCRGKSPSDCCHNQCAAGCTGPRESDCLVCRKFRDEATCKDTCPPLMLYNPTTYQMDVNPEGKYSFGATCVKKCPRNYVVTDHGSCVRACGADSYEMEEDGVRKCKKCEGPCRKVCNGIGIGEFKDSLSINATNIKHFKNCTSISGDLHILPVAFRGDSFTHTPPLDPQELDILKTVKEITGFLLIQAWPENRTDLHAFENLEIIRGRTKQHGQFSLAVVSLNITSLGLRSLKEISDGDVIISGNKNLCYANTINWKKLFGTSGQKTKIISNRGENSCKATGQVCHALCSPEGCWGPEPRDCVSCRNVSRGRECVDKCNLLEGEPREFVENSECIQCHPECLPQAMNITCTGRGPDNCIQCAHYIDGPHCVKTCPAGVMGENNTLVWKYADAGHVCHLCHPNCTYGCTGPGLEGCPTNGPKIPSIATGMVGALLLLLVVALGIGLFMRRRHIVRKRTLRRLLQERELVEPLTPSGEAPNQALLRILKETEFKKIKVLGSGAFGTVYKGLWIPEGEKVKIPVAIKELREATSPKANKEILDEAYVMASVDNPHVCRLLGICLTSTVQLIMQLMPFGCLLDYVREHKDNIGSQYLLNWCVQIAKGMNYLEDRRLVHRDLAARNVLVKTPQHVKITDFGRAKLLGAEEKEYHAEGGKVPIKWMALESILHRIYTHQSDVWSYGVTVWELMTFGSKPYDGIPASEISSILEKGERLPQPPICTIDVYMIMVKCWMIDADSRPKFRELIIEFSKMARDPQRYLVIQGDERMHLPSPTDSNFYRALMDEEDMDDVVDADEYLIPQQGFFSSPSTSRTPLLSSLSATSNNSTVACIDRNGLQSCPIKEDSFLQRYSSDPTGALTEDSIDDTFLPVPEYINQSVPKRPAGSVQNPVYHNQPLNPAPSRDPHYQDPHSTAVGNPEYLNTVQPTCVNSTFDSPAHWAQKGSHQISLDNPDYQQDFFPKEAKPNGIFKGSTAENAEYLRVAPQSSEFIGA
Data set [3] is filed under the species Homo sapiens. Nature of the data set: Selectivity ratio of IC50 for recombinant human GST-tagged EGFR (668 to 1210 residues) expressed in baculovirus expression system to IC50 for recombinant human GST-tagged EGFR L858R/T790M double mutant expressed in baculovirus expression system. Put shortly:
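ELISA-based EGFR tyrosine kinase assay run on wild-type and L858R/T790M enzymes. IC50 values come from at least three independent determinations, reported as means ± SD. Selectivity is the wild-type IC50 divided by the L858R/T790M IC50.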

Data set [4] deals with A-431. Nature of the data set: Cytotoxicity against human A431 cells harboring wild type EGFR assessed as reduction in cell viability after 72 hrs by SRB assay. The settings on record: A-431, 72 h. The format is cell-based. The method, boiled down:
(§1)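 Cell growth inhibition measured by sulforhodamine B colorimetric assay in H1975 (EGFR L858R/T790M) and A431 (overexpressed wild-type EGFR) cells; IC50 values are means ± SD of at least three independent determinations. Selectivity is taken as the A431:H1975 IC50 ratio.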
In general terms: The SRB assay estimates cell density from bound dye.

Data set [5] concerns NCI-H1975. Briefly: Antiproliferative activity against human NCI-H1975 cells harboring EGFR L858R/T790M double mutant after 72 hrs by SRB assay. It is filed as functional, cell-based. Conditions: NCI-H1975, 72 h. The method, boiled down: as §1
Data set [6] is filed under the species Homo sapiens. Briefly: Selectivity index, ratio of IC50 for human A431 cells harboring wild type EGFR to IC50 for human NCI-H1975 cells harboring EGFR L858R/T790M double mutant. The method, boiled down: as §1
The nature of data set [7]: Aqueous solubility in pH 7.4 PBS buffer by UV-Visible spectrophotometric method. It is filed as physicochemical. The method, boiled down: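 Solubility determined in 0.1 M PBS, pH 7.4, by UV-visible spectrophotometry.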

Chain of Epidermal growth factor receptor (Homo sapiens, UniProt P00533) (P00533 whole entry, the tested form may be a part): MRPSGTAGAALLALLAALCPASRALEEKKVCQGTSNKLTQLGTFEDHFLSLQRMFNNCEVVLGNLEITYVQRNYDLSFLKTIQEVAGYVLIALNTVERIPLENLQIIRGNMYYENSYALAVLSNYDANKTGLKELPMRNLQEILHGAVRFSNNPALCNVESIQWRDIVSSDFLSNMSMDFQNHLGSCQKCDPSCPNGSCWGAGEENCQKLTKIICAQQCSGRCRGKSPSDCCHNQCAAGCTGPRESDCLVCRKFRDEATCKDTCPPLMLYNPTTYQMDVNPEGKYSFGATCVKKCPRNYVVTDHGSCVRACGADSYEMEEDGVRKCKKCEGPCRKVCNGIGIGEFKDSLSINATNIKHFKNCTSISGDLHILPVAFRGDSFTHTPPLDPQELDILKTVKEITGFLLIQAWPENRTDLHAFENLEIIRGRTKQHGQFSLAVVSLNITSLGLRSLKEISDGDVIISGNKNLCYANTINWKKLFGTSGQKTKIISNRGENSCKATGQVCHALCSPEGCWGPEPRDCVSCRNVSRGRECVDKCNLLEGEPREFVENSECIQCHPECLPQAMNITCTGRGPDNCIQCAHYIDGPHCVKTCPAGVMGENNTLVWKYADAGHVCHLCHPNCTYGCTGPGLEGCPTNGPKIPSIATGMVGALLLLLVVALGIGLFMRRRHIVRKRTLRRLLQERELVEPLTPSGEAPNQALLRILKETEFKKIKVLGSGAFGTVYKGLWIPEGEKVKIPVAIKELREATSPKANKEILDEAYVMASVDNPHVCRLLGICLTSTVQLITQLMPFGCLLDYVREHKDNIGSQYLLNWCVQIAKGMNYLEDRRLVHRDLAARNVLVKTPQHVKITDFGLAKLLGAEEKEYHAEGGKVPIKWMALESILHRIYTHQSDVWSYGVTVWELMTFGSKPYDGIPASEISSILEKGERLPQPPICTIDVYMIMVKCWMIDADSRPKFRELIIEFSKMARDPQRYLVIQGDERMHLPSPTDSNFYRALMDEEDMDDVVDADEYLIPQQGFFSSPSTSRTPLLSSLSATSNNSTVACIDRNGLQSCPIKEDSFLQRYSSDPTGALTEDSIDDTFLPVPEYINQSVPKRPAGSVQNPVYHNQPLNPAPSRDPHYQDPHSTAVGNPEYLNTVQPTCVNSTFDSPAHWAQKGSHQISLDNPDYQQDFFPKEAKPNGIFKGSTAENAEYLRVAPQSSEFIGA

As usually defined, the IC50 is the point on the concentration scale where inhibition reaches its midpoint. The term solubility denotes how much of the substance goes into solution per volume. A higher solubility goes with a readily soluble substance. On to `C=CC(=O)Nc1cccc(-n2c(=O)n(C)c(=O)c3cnc(Nc4ccc(N5CCSCC5)cc4OC)nc32)c1`, for which the IC50 was 0.314 µM in data set [1], 0.091 µM in data set [2], 8.37 µM in data set [4] and 0.573 µM in data set [5]. In addition, the Ratio IC50 in data set [3] is 3.5; in data set [6], 15. This compound registered a solubility in data set [7] of 0.045 mg/mL (≈ 82.5 µM).
Consider `C=CC(=O)Nc1cccc(-n2c(=O)n(C(C)C)c(=O)c3cnc(Nc4ccc(N(C)CCN(C)C)cc4OC)nc32)c1`, for which the IC50 turned out to be 0.121 µM in data set [1], 0.016 µM in data set [2], 1.95 µM in data set [4] and 0.138 µM in data set [5]. Further, the Ratio IC50 in data set [3] was found to be 7.6; in data set [6], 14. For the same compound, the solubility in data set [7] is 1.05 mg/mL (≈ 1840 µM).
`C=CC(=O)Nc1cccc(-n2c(=O)n(Cc3ccccc3)c(=O)c3cnc(Nc4ccc(N5CCC(N(C)C)CC5)cc4OC)nc32)c1`: the IC50 came to 0.0012 µM in data set [1], 0.0019 µM in data set [2], 3.3 µM in data set [4] and 0.278 µM in data set [5]. Also, the Ratio IC50 in data set [3] came to 0.6; in data set [6] it was 12. Moreover, the solubility in data set [7] came to 0.137 mg/mL (≈ 212 µM).
`C=CC(=O)Nc1cccc(-n2c(=O)n(C)c(=O)c3cnc(Nc4ccc(N5CCC(N(C)C)CC5)cc4OC)nc32)c1`: the IC50 in data set [4] was determined as 3.89 µM; in data set [5], 0.23 µM. The compound further gave a solubility in data set [7] of 0.531 mg/mL (≈ 931 µM).
Consider `C=CC(=O)Nc1cccc(-n2c(=O)n(C(C)C)c(=O)c3cnc(Nc4ccc(OCCN(C)C)cc4OC)nc32)c1`, for which the IC50 in data set [1] was 0.227 µM; in data set [2] it was 0.115 µM; in data set [4] it was 3.6 µM; in data set [5], 0.099 µM. For the same compound, the figures for the Ratio IC50 in data set [3] and in data set [6] were 2 and 36, respectively. Moreover, the solubility in data set [7] is 0.647 mg/mL (≈ 1160 µM).
In the case of `C=CC(=O)Nc1cccc(-n2c(=O)n(C(C)C)c(=O)c3cnc(Nc4ccc(N5CCN(C)CC5)c(OC)c4)nc32)c1`, the IC50 in data set [1] stood at 0.119 µM; in data set [2], 0.0068 µM; in data set [4], 1.05 µM; in data set [5], 0.037 µM. In addition, the Ratio IC50 is 18 in data set [3] and 28 in data set [6]. This compound registered a solubility in data set [7] of 0.309 mg/mL (≈ 541 µM).
Take `C=CC(=O)Nc1cccc(-n2c(=O)n(CC)c(=O)c3cnc(Nc4ccc(N5CCC(N(C)C)CC5)cc4OC)nc32)c1`: the IC50 was 0.111 µM in data set [1], 0.0025 µM in data set [2], > 10 µM in data set [4] and 0.175 µM in data set [5]. Further, the Ratio IC50 in data set [3] was 44. The same compound came in with a solubility in data set [7] of 0.229 mg/mL (≈ 392 µM).
For `C=CC(=O)Nc1cccc(Nc2nc(Nc3ccc(N4CCN(C(C)=O)CC4)cc3OC)ncc2C(F)(F)F)c1` [ROCILETINIB], the IC50 in data set [4] came to 0.641 µM; in data set [5] it was 0.031 µM.
With `C=CC(=O)Nc1cccc(-n2c(=O)n(CCC)c(=O)c3cnc(Nc4ccc(N5CCC(N(C)C)CC5)cc4OC)nc32)c1`, the IC50 was 0.013 µM in data set [1], 0.0004 µM in data set [2], 4.13 µM in data set [4] and 0.06 µM in data set [5]. Moreover, the Ratio IC50 was 33 in data set [3] and 69 in data set [6]. The same compound had a solubility in data set [7] of 0.184 mg/mL (≈ 307 µM).
In the case of `C=CC(=O)Nc1cccc(-n2c(=O)n(CCc3ccccc3)c(=O)c3cnc(Nc4ccc(N5CCC(N(C)C)CC5)cc4OC)nc32)c1`, the IC50 stood at 0.0007 µM in data set [1], 0.001 µM in data set [2], 2.04 µM in data set [4] and 0.189 µM in data set [5]. Moreover, the Ratio IC50 stood at 0.7 in data set [3] and 11 in data set [6]. For the same compound, the solubility in data set [7] worked out at 0.099 mg/mL (≈ 150 µM).
Consider `C=CC(=O)Nc1cccc(-n2c(=O)n(C(C)C)c(=O)c3cnc(Nc4ccc(N5CCN(C)CC5)c(C)c4)nc32)c1`, for which the IC50 in data set [1] was 0.034 µM; in data set [2], 0.001 µM; in data set [4], 0.954 µM; in data set [5] it was 0.024 µM. In addition, the figures for the Ratio IC50 in data set [3] and in data set [6] were 34 and 40, respectively. Also, in data set [7], the concentration in solution (solubility) came to 0.28 mg/mL (≈ 505 µM).
As for `C=CC(=O)Nc1cccc(-n2c(=O)n(C)c(=O)c3cnc(Nc4ccccc4)nc32)c1`, the IC50 is 0.082 µM in data set [1], 0.068 µM in data set [2], > 10 µM in data set [4] and 9.26 µM in data set [5]. Moreover, in data set [3], the Ratio IC50 is 1.2. The solubility in data set [7] is < 0.01 mg/mL.
For the compound `C=CC(=O)Nc1cccc(-n2c(=O)n(CCCc3ccccc3)c(=O)c3cnc(Nc4ccc(N5CCC(N(C)C)CC5)cc4OC)nc32)c1`, the IC50 was 0.0038 µM in data set [1], 0.0014 µM in data set [2], 1.46 µM in data set [4] and 0.358 µM in data set [5]. The Ratio IC50 in data set [3] came to 2.7; in data set [6], 4.1. The solubility in data set [7] turned out to be 0.104 mg/mL (≈ 154 µM).
Turning to `C=CC(=O)Nc1cccc(-n2c(=O)n(C(C)C)c(=O)c3cnc(Nc4ccc(N5CCC(N6CCN(C)CC6)CC5)cc4OC)nc32)c1`, the IC50 worked out at 0.24 µM in data set [1], 0.014 µM in data set [2], 1.39 µM in data set [4] and 0.154 µM in data set [5]. The values for the Ratio IC50 in data set [3] and in data set [6] were 17 and 9, respectively. Also, the solubility in data set [7] was found to be 0.121 mg/mL (≈ 185 µM).
Turning to `C=CC(=O)Nc1cccc(-n2c(=O)n(C(C)C)c(=O)c3cnc(Nc4ccc(N5CCC(N(C)C)CC5)cc4OC)nc32)c1`, the IC50 in data set [1] is 0.02 µM; in data set [2], 0.0008 µM; in data set [4], > 10 µM; in data set [5], 0.05 µM. Also, the Ratio IC50 in data set [3] was determined as 25. The solubility in data set [7] was found to be 0.176 mg/mL (≈ 294 µM).
As for `C=CC(=O)Nc1cccc(-n2c(=O)n(C)c(=O)c3cnc(Nc4ccc(N5CCN(C(C)=O)CC5)cc4OC)nc32)c1`, the IC50 in data set [1] was 0.18 µM; in data set [2], 0.046 µM; in data set [4], > 10 µM; in data set [5] it was > 10 µM. Besides, the Ratio IC50 in data set [3] came out at 3.9. In addition, in data set [7], the solubility is < 0.01 mg/mL.
On to `C=CC(=O)Nc1cccc(-n2c(=O)n(C)c(=O)c3cnc(Nc4ccc(N5CCOCC5)cc4OC)nc32)c1`, for which the IC50 is 0.341 µM in data set [1], 0.07 µM in data set [2], > 10 µM in data set [4] and > 10 µM in data set [5]. The Ratio IC50 in data set [3] turned out to be 4.9. The concentration in solution in data set [7] (solubility) was 0.061 mg/mL (≈ 115 µM).
